Converted amounts (≈) assume the structure as drawn.
Experiments:
[1] = target: T1, Transient receptor potential cation channel subfamily V member 4 (Homo sapiens, UniProt Q9HBA0); assay: Antagonist activity at human TRPV4 expressed in HEK cells assessed as inhibition of GSK634775-induced […] pre-incubated for 10 mins followed by agonist addition by Fluo-4-AM dye-based FLIPR assay; format: cell-based
Method in brief: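 TRPV4 from human recombinant channels in HEK cells; block of calcium mobilization evoked by agonist GSK634775, read on a fluorescent imaging plate reader; reported potency is an average of repeat determinations.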

[2] = Oral bioavailability in Sprague-Dawley rat at 2 mg/kg by LC/MS/MS analysis; format: ADME, organism-based; conditions: in vivo
[3] = target: T1, Transient receptor potential cation channel subfamily V member 4; assay: Antagonist activity at human TRPV4 expressed in BHK/AC9 cells assessed as inhibition of GSK634775-induced […] pre-incubated for 10 mins followed by agonist addition by Fluo-4-AM dye-based FLIPR assay; format: cell-based
[4] = MRT in Sprague-Dawley rat at 1 mg/kg, iv or 2 mg/kg, po by LC/MS/MS analysis; format: ADME, organism-based; conditions: in vivo
[5] = Clearance in Sprague-Dawley rat at 1 mg/kg, iv administered as 30 mins infusion by LC/MS/MS analysis; format: ADME, organism-based; conditions: in vivo
[6] = Clearance adjusted for unbound fraction in Sprague-Dawley rat at 1 mg/kg, iv administered as 30 mins infusion by LC/MS/MS analysis; format: ADME, organism-based; conditions: in vivo, 0.5 h
[7] = Volume of distribution at steady state in Sprague-Dawley rat at 1 mg/kg, iv or 2 mg/kg, po by LC/MS/MS analysis; format: ADME, organism-based; conditions: in vivo, read-out: Vdss
[8] = Metabolic stability in rat liver microsomes assessed as parent compound remaining after 30 mins; format: ADME, Microsome; conditions: read-out: Stability
Method in brief: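 Rat liver microsomes incubated 30 min with glutathione for trapping; parent remaining measured.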

[9] = target: T1, Transient receptor potential cation channel subfamily V member 4; assay: Antagonist activity at human TRPV4 expressed in HEK cells assessed as inhibition of GSK634775-induced Ca2+ influx by FLIPR assay; format: cell-based
[10] = Permeability of the compound by PAMPA; format: ADME; conditions: read-out: permeability
HepG2 [11] = assay: Induction of phospholipidosis in human HepG2 cells after 72 hrs by fluorescence assay relative to control; format: cell-based; conditions: hepg2, 72 h
HepG2 [12] = assay: Induction of phospholipidosis in human HepG2 cells after 72 hrs by fluorescence assay; format: cell-based; conditions: hepg2, 72 h
[13] = target: T1, Transient receptor potential cation channel subfamily V member 4; assay: Antagonist activity at TRPV4 (unknown origin)
Cytochrome P450 3A4 [14] = target: T2, Cytochrome P450 3A4 (Homo sapiens, UniProt P08684); conditions: 100 µM
T2 sequence (P08684 whole entry): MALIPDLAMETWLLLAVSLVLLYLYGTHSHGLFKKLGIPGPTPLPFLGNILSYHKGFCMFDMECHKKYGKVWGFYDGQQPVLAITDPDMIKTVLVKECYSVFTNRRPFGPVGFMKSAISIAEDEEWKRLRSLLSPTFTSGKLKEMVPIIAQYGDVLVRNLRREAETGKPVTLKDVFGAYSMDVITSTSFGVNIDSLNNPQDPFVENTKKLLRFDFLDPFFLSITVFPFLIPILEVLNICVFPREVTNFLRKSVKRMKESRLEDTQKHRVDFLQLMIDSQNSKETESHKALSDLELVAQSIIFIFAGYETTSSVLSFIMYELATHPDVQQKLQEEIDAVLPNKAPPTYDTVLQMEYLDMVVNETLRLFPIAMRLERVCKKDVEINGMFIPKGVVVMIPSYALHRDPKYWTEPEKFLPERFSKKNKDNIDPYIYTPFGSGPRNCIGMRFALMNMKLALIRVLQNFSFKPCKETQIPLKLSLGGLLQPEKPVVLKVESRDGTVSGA

[15] = Kinetic aqueous solubility of the compound by chemiluminescence nitrogen detection analysis; conditions: buffer
[16] = pH 10.5 – pH 7.4
Cytochrome P450 3A4 [17] = target: T2, Cytochrome P450 3A4; assay: Reversible inhibition of CYP3A4 (unknown origin) in presence of NADPH by vivid red substrate-based assay
[18] = target: Voltage-gated inwardly rectifying potassium channel KCNH2 (Homo sapiens, UniProt Q12809); assay: Inhibition of human ERG expressed in CHO cells by Qpatch assay
Sequence of Voltage-gated inwardly rectifying potassium channel KCNH2 (Q12809 whole entry): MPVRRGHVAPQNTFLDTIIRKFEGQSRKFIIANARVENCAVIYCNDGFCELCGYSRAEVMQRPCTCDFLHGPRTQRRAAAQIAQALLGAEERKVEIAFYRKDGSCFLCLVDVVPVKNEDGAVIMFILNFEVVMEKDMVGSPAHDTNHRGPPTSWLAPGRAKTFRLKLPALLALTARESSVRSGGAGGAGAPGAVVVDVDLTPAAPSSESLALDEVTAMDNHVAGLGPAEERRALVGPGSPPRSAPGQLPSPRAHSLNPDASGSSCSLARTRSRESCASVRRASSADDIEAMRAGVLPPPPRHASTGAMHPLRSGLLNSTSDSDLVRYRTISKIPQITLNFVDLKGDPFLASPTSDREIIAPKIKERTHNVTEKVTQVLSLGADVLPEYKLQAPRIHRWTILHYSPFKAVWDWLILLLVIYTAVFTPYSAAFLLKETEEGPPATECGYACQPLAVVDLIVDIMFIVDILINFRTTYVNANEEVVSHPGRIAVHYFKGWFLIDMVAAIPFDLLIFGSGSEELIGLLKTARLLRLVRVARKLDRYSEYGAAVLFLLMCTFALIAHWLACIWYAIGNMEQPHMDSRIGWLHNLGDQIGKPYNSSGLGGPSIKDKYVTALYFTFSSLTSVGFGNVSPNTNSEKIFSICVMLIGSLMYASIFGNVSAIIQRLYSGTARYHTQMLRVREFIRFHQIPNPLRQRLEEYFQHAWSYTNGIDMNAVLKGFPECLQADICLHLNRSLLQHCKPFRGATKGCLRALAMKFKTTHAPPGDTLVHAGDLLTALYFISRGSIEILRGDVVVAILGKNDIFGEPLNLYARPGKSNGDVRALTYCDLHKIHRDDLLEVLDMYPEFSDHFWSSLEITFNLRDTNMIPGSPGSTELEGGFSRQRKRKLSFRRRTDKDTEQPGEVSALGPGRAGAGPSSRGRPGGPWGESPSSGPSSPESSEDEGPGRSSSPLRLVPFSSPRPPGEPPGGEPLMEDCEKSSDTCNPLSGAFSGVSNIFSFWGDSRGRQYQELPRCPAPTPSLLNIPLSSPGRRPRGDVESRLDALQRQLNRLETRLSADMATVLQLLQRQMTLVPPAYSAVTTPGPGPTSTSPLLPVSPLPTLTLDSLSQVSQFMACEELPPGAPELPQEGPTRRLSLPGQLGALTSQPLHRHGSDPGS

[19] = Lipophilicity, chromatographic hydrophobicity index of the compound in immobilized artificial membrane
[20] = Fraction unbound in Sprague-Dawley rat heart failure-induced pulmonary edema model at 0.09 to 0.78 mg/kg, iv bolus loading dose followed by 0.07 to 0.6 ug/kg/min, iv continuous infusion dose for 60 mins; format: ADME, organism-based; conditions: in vivo
[21] = target: Transient receptor potential cation channel subfamily V member 4 (Rattus norvegicus, UniProt Q9ERZ8); assay: Antagonist activity at rat TRPV4 expressed in BHK/AC9 cells assessed as inhibition of GSK634775-induced […] pre-incubated for 10 mins followed by agonist addition by Fluo-4-AM dye-based FLIPR assay; format: cell-based
Sequence of Transient receptor potential cation channel subfamily V member 4 (Rattus norvegicus, UniProt Q9ERZ8) (Q9ERZ8 whole entry, the tested form may be a part): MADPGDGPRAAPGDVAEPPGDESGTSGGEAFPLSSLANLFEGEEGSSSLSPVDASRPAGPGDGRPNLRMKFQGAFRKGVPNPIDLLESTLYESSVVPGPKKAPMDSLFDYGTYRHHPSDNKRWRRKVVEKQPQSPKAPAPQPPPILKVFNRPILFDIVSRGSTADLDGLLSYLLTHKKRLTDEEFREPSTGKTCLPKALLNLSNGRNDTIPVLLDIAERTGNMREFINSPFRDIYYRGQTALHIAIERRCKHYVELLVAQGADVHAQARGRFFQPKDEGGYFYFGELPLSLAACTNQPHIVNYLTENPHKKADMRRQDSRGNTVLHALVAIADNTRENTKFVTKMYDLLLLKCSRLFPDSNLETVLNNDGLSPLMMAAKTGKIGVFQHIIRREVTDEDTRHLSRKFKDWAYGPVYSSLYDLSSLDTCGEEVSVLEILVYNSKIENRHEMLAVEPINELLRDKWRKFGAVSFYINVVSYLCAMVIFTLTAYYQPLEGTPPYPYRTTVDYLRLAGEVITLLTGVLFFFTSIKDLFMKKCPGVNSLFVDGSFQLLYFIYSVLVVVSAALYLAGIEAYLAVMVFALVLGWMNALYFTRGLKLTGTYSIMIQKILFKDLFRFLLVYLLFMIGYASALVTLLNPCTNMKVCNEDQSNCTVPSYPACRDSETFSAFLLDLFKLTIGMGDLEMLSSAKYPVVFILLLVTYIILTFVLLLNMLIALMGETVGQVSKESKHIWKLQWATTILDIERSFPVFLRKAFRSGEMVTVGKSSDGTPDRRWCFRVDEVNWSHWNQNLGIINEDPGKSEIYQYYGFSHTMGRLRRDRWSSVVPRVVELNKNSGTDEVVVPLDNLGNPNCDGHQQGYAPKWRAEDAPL

Rattus norvegicus [22] = assay: (§1) Reversal of heart failure-induced pulmonary edema in Sprague-Dawley rat assessed as inhibition of GSK1016790A-induced increase in lung wet weight to body weight ratio at 0.09 to 0.78 mg/kg, iv bolus loading dose followed by 0.07 to 0.6 ug/kg/min, iv continuous infusion dose for 60 mins prior to agonist administration; format: functional, organism-based
Method in brief: (§2)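 Rats given vehicle or antagonist by i.v. infusion, then agonist GSK1016790A i.v. at 10 µg/kg/min for 10 min (100 µg/kg total). Edema scored as wet lung weight/body weight ratio against naïve animals; inhibition computed from the agonist response; mean ± SEM.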

Rattus norvegicus [23] = assay: as §1, with “0.26” for “0.09 to 0.78”, “0.2” for “0.07 to 0.6”, “administration relative to control” for “administration”; format: functional; method in brief: as §2
[24] = Plasma concentration in Sprague-Dawley rat heart failure-induced pulmonary edema model at 0.78 mg/kg, iv bolus loading dose followed by 0.6 ug/kg/min, iv continuous infusion dose for 60 mins; format: ADME, organism-based
[25] = Plasma concentration in Sprague-Dawley rat heart failure-induced pulmonary edema model at 0.26 mg/kg, iv bolus loading dose followed by 0.2 ug/kg/min, iv continuous infusion dose for 60 mins; format: ADME, organism-based
[26] = Plasma concentration in Sprague-Dawley rat heart failure-induced pulmonary edema model at 0.09 mg/kg, iv bolus loading dose followed by 0.07 ug/kg/min, iv continuous infusion dose for 60 mins; format: ADME, organism-based

T1 sequence (Q9HBA0 whole entry): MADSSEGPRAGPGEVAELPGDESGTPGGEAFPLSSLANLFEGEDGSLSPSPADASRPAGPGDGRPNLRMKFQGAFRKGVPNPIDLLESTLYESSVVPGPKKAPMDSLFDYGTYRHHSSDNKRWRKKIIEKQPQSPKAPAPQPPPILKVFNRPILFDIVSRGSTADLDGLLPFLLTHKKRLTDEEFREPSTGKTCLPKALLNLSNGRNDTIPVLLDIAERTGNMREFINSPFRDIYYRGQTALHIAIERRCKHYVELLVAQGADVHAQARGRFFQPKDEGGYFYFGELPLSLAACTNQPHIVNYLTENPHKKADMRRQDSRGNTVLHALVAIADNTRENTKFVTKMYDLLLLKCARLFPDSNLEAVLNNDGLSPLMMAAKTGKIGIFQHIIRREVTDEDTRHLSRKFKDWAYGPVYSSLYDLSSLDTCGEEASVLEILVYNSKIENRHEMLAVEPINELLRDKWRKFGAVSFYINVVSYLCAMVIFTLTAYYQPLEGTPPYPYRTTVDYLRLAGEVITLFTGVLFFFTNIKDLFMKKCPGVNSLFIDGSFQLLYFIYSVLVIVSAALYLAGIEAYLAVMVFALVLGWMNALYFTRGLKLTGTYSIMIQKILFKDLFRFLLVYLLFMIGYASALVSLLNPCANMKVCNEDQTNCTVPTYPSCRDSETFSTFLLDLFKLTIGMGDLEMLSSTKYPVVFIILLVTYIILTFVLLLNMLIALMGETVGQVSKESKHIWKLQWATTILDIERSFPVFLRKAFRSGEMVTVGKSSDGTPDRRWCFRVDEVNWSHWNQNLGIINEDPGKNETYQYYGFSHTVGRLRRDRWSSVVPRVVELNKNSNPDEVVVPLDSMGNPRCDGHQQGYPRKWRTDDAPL

Row | Structure (SMILES) | IC50 [1] [nM] | bioavailability [2] [%] | IC50 [3] [nM] | MRT [4] [h] | clearance [5] [mL/min/kg] | CL free [6] [mL/min/kg] | Vd [7] [L/kg] | other results
1 | N#Cc1ccc(S(=O)(=O)[C@@H]2CN(S(=O)(=O)c3ccc(Cl)cc3Cl)C[C@]2(O)CO)cc1 | 159 | – | – | – | – | – | – | –
2 | N#Cc1ccc(S(=O)(=O)[C@H]2CN(S(=O)(=O)c3ccc(Cl)cc3Cl)C[C@@]2(O)CO)cc1F | – | 51 | 2 | 0.8 | 25 | 14 | 1.2 | remaining at 0.5 h [8]: 46%
3 | O=C(NC1(c2ccccc2)CC1)c1c(CN2CCC(N3CCCCC3)CC2)c(-c2cccc(C(F)(F)F)c2)nc2cc(Br)ccc12 | – | – | – | – | – | – | – | IC50 [9]: 50 nM
4 | N#Cc1ccc(O[C@H]2CN(S(=O)(=O)c3ccc(Cl)cc3Cl)C[C@@]2(O)CO)cc1 | – | 46 | – | 0.6 | 74 | 15 | 2.4 | Papp [10]: 37 ×10⁻⁶ cm/s
5 | N#Cc1ccc(S(=O)(=O)N2C[C@H](S(=O)(=O)c3ccc(Cl)cc3)[C@](O)(CN)C2)c(Cl)c1 | – | 22 | – | 5.7 | 12 | 2.7 | 4 | Activity (HepG2 [11]): 425%; pMED (HepG2 [12]): 4.7
6 | N#Cc1ccc(S(=O)(=O)N2C[C@H](S(=O)(=O)c3ccc(Cl)cc3)[C@](O)(CO)C2)c(C(F)(F)F)n1 | – | 8 | 20 | 0.2 | 310 | 66 | 3.6 | –
7 | N#Cc1ccc(S(=O)(=O)[C@H]2CN(S(=O)(=O)c3ccc(Cl)cc3Cl)C[C@@H]2O)cc1 | 25 | 100 | – | 2 | 9 | 30 | 1.1 | Papp [10]: 78 ×10⁻⁶ cm/s
8 | N#Cc1ccc(S(=O)(=O)[C@H]2CN(S(=O)(=O)c3ccc(Cl)cc3Cl)C[C@@]2(O)CO)cc1 | 7.9 | 100 | – | 1.7 | 25 | 9 | 2.3 | Papp [10]: 45 ×10⁻⁶ cm/s; remaining at 0.5 h [8]: 89%
9 | CC(C)(C)c1cc(N2C[C@@]3(CCC[C@](C)(Cn4cnc5ccc(C#N)cc54)C3)OC2=O)no1 | – | – | – | – | – | – | – | IC50 [13]: 7.5 nM
10 | N#Cc1ccc(S(=O)(=O)N2C[C@H](S(=O)(=O)c3ccc(Cl)cc3)[C@](O)(CO)C2)cn1 | – | 62 | 631 | 3 | 22 | 1.2 | 4.1 | –
11 | N#Cc1ccc(S(=O)(=O)N2C[C@H](S(=N)(=O)c3ccc(Cl)cc3)[C@](O)(CO)C2)c(Cl)c1 (some centres undefined) | – | 38 | 20 | 1 | 52 | 4.8 | 3.2 | –
12 | N#Cc1ccc(S(=N)(=O)N2C[C@H](S(=O)(=O)c3ccc(Cl)cc3)[C@](O)(CO)C2)c(Cl)c1 (some centres undefined) | – | 80 | 40 | 0.9 | 48 | 8.9 | 2.7 | –
13 | N#Cc1ccc(S(=O)(=O)N2C[C@H](S(=O)(=O)c3ccc(Cl)cn3)[C@](O)(CN)C2)c(Cl)c1 | – | 64 | 0.5 | 1.9 | 12 | 3.8 | 1.3 | TDI (Cytochrome P450 3A4 [14]): Not Active; solubility kinetic [15]: 500 µM (≈ 246 µg/mL); pMED (HepG2 [12]): < 4; ΔCHI [16]: -2.2; IC50 (Cytochrome P450 3A4 [17]): 300 nM; IC50 [18]: 8000 nM; CHI [19]: 42
14 | N#Cc1ccc(S(=O)(=O)[C@@H]2CN(S(=O)(=O)c3ccc(Cl)cc3Cl)C[C@@]2(O)CO)cc1 | 1590 | – | – | – | – | – | – | –
15 | N#Cc1ccc(S(=O)(=O)N2C[C@H](S(=O)(=O)c3ccc(Cl)cn3)[C@@](O)(CN)C2)c(Cl)c1 | – | 56 | 0.5 | 2.2 | 1.7 | 1.7 | 0.2 | TDI (Cytochrome P450 3A4 [14]): Not Active; solubility kinetic [15]: 500 µM (≈ 246 µg/mL); fraction unbound at 1 h [20]: 0.014; pMED (HepG2 [12]): < 4; ΔCHI [16]: 3.7; IC50 (Cytochrome P450 3A4 [17]): 4000 nM; IC50 [21]: 1 nM; IC50 [18]: 8000 nM; fIC50 (Rattus norvegicus [22]): 8.5 nM; IC50 (Rattus norvegicus [22]; Rattus norvegicus, Sprague-Dawley): 611 nM; inhibition (INH) (Rattus norvegicus [23]): 88%; concentration at 1 h [24]: 4500 nM; concentration at 1 h [25]: 2100 nM; concentration at 1 h [26]: 400 nM; CHI [19]: 36
16 | N#Cc1ccc(S(=O)(=O)[C@H]2CN(S(=O)(=O)c3ccc(Cl)cc3C#N)C[C@@]2(O)CO)cc1 | – | 25 | 2 | 0.5 | 82 | 7 | 2.6 | solubility kinetic [15]: 380 µM (≈ 183 µg/mL)
17 | N#Cc1ccc(S(=O)(=O)[C@H]2CN(S(=O)(=O)c3ccc(C#N)cc3Cl)C[C@@]2(O)CO)cc1 | – | 15 | 3.2 | 1 | 35 | 4 | 2.2 | solubility kinetic [15]: 400 µM (≈ 193 µg/mL); Papp [10]: 35 ×10⁻⁶ cm/s
18 | N#Cc1ccc(S(=O)(=O)N2C[C@H](S(=O)(=O)c3ccc(Cl)cn3)[C@](O)(CO)C2)c(Cl)c1 | – | 62 | – | 1.4 | 23 | 11 | 2 | –
19 | N#Cc1ccc(S(=O)(=O)[C@H]2CN(S(=O)(=O)c3ccc(Cl)cc3Cl)C[C@]2(O)CO)cc1 | 50 | – | – | – | – | – | – | –
20 | N#Cc1ccc(O[C@H]2CN(S(=O)(=O)c3ccc(Cl)cc3Cl)C[C@@H]2O)cc1 | 32 | – | – | – | – | – | – | –

Reference: ChEMBL document CHEMBL4382258, “Design and Optimization of Sulfone Pyrrolidine Sulfonamide Antagonists of Transient Receptor Potential Vanilloid-4 with in Vivo Activity in a Pulmonary Edema Model” (J Med Chem, 2018)
